Source: PubChem BioAssay
MEKK2 WT-MEK5 = modulators of MEK5 binding to wildtype MEKK2, primary screen, biochemical, multiplex bead flow cytometry, Alexa488-MEK5; Alexa488-MEK5 binding to MEKK2 WT; actives lie on both sides; 290,000 tested, 1.1% active; binding response (% of control), % at 10 µM; AID 1531, 2009; Mitogen-activated protein kinase kinase kinase 2 (Homo sapiens), Q9Y2U5; in the data active means binding response below about 67% or above about 130%
MEKK2 mut-MEK5 = MEK5 binding signal on mutant MEKK2 PB1, primary screen, biochemical, multiplex bead flow cytometry, Alexa488-MEK5; Alexa488-MEK5 binding to MEKK2 mutant; percent response, % at 10 µM; AID 1530, 2009; 290,000 tested, 0.35% active; in the data active means percent response above about 24%, passing the limit was not always enough
UBC13 polyUb = UBC13 polyubiquitin chain formation inhibitors, primary screen, biochemical, TR-FRET, uHTS; Ubiquitin-conjugating enzyme E2 N (Homo sapiens), P61088; inhibition, % at 20 µM; 330,000 tested, 0.47% active; in the data active means inhibition above about 45%, passing the limit was not always enough
Target sequence (P61088 whole entry, looked up): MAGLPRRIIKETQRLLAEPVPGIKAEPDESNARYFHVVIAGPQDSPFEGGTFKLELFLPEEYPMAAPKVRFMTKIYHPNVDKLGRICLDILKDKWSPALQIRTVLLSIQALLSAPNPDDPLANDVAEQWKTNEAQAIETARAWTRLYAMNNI
UCH37 inh = inhibitors of human UCH37 deubiquitinase, primary screen, biochemical, Ub-AMC cleavage, fluorescence | purified proteasome/UCH37 | inhibition, % (concentration not given with the values) | 330,000 tested, 0.33% active | AID 588478, 2011;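 active means mean inhibition over replicate wells above about 20%, limit read from the data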;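 further: 0% = compound-free wells with enzyme and 100% = wells lacking proteasome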
Target sequence (Q9Y5K5 whole entry, looked up): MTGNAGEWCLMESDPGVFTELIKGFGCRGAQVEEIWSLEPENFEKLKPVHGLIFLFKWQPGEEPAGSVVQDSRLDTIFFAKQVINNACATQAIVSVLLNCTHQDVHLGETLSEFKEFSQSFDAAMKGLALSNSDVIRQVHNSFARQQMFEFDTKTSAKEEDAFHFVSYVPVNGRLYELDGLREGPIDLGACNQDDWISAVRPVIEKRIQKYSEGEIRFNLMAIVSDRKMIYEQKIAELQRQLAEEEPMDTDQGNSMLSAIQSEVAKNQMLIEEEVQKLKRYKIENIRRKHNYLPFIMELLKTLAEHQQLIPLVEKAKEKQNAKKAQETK
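Material: Human UCH37 enzyme supplied as purified proteasome complex | Schedule: 30 min compound-proteasome preincubation then 25 min substrate reaction, room temperature | Detection: AMC fluorescence from Ub-AMC cleavage, excitation 355 nm, emission 460 nm | Benchmarks: Wells without proteasome as full block, compound-free enzyme plus substrate as uninhibited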
MEKK3 PB1 HTS = modulators of MEKK3-MEK5 PB1 binding, primary screen, biochemical, wildtype MEKK3, multiplex bead flow cytometry, Alexa488-MEK5; Mitogen-activated protein kinase kinase kinase 3 (Homo sapiens), Q99759; bead-based flow cytometry, Alexa488-MEK5 binding to MEKK3; actives lie on both sides; 0 = blocked by unlabeled MEK5, 100 = vehicle; binding response (% of control), % at 10 µM; 290,000 tested, 1.4% active;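 active means binding response more than 3 SD above or below the average of its plate-row segment, actives on both sides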;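 further: Alexa488 bead fluorescence after subtracting the streptavidin-only scavenger bead signal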
Apaf1 inhib = inhibitors of human Apaf-1 apoptosome, primary screen, biochemical, DEVD-Rh110 fluorescence, uHTS. Apoptotic protease-activating factor 1 (Homo sapiens), O14727. reconstituted apoptosome caspase-3 activity. inhibition, % at 20 µM. 330,000 tested, 0.71% active. AID 489030, 2010; active means inhibition of at least 40% at 20 µM;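 further: plate controls were DMSO wells for no effect and DEVD-CHO caspase inhibitor wells for full effect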
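Assay system: Apoptosome proteins | Medium: pH 7.5 Hepes buffer with CHAPS, BSA, DTT | Also added: Cytochrome c and DEVD-Rh110 substrate | Times: 30 min plus 50 min, RT | Detection: Rhodamine 110 fluorescence at Ex 480/Em 540 nm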
Apaf-1 inh conf = Apaf-1 inhibitors, single-dose retest, confirmation, biochemical, fluorescence, DEVD-Rh110, 20 µM | AID 504614, 2011 | reconstituted apoptosome, caspase-3 DEVD-Rh110 fluorescence | 1,800 tested, 25% active | inhibition, % at 20 µM | shares compounds with Apaf1 inhib;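 active means mean inhibition of at least 40% at 20 µM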;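 further: plate controls were DMSO wells for no effect and DEVD-CHO caspase inhibitor control wells for full effect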
Rh110 interf inh = Rh110 fluorescence interference by putative Apaf-1 inhibitors, confirmation, artefact control for Apaf-1 inhibitor project, biochemical, 20 µM; shares compounds with Apaf1 inhib; activation (fluorescence interference), % at 20 µM; 1,800 tested, under 10 active; quenched caspase reaction; AID 504615, 2011;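 active means signal rise of 40% or more at 20 µM, treated as a fluorescence artifact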
Numbers without * were called inactive. In the library only some 3% were active in any assay of this set; here they are far more common.

`CN1CCN(S(=O)(=O)c2cccc(C(=O)Oc3ccc(Br)cc3F)c2)CC1` gave MEKK2 WT-MEK5 119, MEKK2 mut-MEK5 12, UBC13 polyUb 5, UCH37 inh -1, MEKK3 PB1 HTS 113 and Apaf1 inhib 4.
Screening O=C1/C(=C\c2cccnc2)SC(=S)N1C1CCS(=O)(=O)C1 (stereo not given) returned MEKK2 WT-MEK5 100, MEKK2 mut-MEK5 3, UBC13 polyUb -23, UCH37 inh 7, MEKK3 PB1 HTS 100 and Apaf1 inhib -7.
For Cc1sc2nc(CSCC(=O)Nc3cc(F)ccc3F)[nH]c(=O)c2c1C the results were UBC13 polyUb 17, UCH37 inh 1 and Apaf1 inhib -4.
Screening O=C1C(NS(=O)(=O)c2cccs2)=C(N2CCN(c3cccc(Cl)c3)CC2)C(=O)c2ccccc21 returned MEKK2 WT-MEK5 96, MEKK2 mut-MEK5 -5, UBC13 polyUb -68, UCH37 inh -1, MEKK3 PB1 HTS 102, Apaf1 inhib 58*, Apaf-1 inh conf 33 and Rh110 interf inh 14.
For CC(C)(C)c1cc(C(=O)N/N=C/c2ccc(-c3ccccc3[N+](=O)[O-])o2)n[nH]1 the results were MEKK2 WT-MEK5 104, MEKK2 mut-MEK5 2, UBC13 polyUb -38, MEKK3 PB1 HTS 100, Apaf1 inhib 42*, Apaf-1 inh conf 16 and Rh110 interf inh -3.
Screening N#Cc1cc2ccc(N3CCOCC3)cc2cc1C#N returned MEKK2 WT-MEK5 102, MEKK2 mut-MEK5 1, UBC13 polyUb -30, UCH37 inh -42, MEKK3 PB1 HTS 103, Apaf1 inhib 82*, Apaf-1 inh conf 10 and Rh110 interf inh 10.
`C=C1C(O)[C@@H]2O[C@]3(CC[C@H](/C=C/C(C)[C@@H]4CC(C)=CC5(O[C@H](C[C@@](C)(O)CO)CCC5O)O4)O3)CC[C@H]2O[C@@H]1C(O)CC(C)[C@H]1OC2(CCCCO2)CCC1C` (stereo not given in full) gave UBC13 polyUb 12, UCH37 inh -2 and Apaf1 inhib -6.
For Cc1ccc(/C=N/NC(=O)C(C)NC(=O)c2ccccc2)cc1 (stereo not given) the results were MEKK2 WT-MEK5 89, MEKK2 mut-MEK5 -9, UBC13 polyUb 2, MEKK3 PB1 HTS 91, Apaf1 inhib 41*, Apaf-1 inh conf 8 and Rh110 interf inh -6.
For N#Cc1c(N)n(CCOC(=O)c2cccc(Br)c2)c2nc3ccccc3nc12 the results were MEKK2 WT-MEK5 100, MEKK2 mut-MEK5 1, UBC13 polyUb -17, UCH37 inh -33, MEKK3 PB1 HTS 103, Apaf1 inhib 46*, Apaf-1 inh conf 20 and Rh110 interf inh 11.
Cc1ccc(CN2CC(C(=O)Nc3nnc(SCc4c(Cl)cccc4Cl)s3)CC2=O)cc1 (stereo not given) was read as MEKK2 WT-MEK5 90, MEKK2 mut-MEK5 5, UBC13 polyUb -15, UCH37 inh 3, MEKK3 PB1 HTS 94 and Apaf1 inhib 27.
Screening COc1ccc(CN2C(=O)Cc3c2nc(N)c2c(N)nc(N4CCOCC4)c(C#N)c32)cc1 returned MEKK2 WT-MEK5 94, MEKK2 mut-MEK5 2, UBC13 polyUb -6, UCH37 inh -143, MEKK3 PB1 HTS 96, Apaf1 inhib 86*, Apaf-1 inh conf 25 and Rh110 interf inh 22.
`COCCn1c(SCC(=O)N2CCCC2)nc2c([nH]c3ccccc32)c1=O` gave MEKK2 WT-MEK5 103, MEKK2 mut-MEK5 5, UBC13 polyUb -8, UCH37 inh 6, MEKK3 PB1 HTS 102 and Apaf1 inhib 11.
`CCn1c(C)nc2cc(C(=O)N/N=C/c3ccccc3C)ccc21` gave MEKK2 WT-MEK5 99, MEKK2 mut-MEK5 -2, UBC13 polyUb -6, MEKK3 PB1 HTS 101 and Apaf1 inhib 2.
For C=CCc1cccc(/C=N/NC(=O)CNc2cccc3ccccc23)c1O the results were MEKK2 WT-MEK5 104, MEKK2 mut-MEK5 0, UBC13 polyUb -17, MEKK3 PB1 HTS 101, Apaf1 inhib 96*, Apaf-1 inh conf 13 and Rh110 interf inh 4.
COc1ccc(CC(=O)N(C)CC(=O)Nc2c(C)cccc2C)cc1S(=O)(=O)N1CCOCC1 was read as UBC13 polyUb 40, UCH37 inh 1, Apaf1 inhib 60*, Apaf-1 inh conf 39 and Rh110 interf inh 5.
`Cc1c(CCOC(=O)c2ccc(Cl)cc2Cl)sc[n+]1CC(=O)c1ccccc1` gave UBC13 polyUb 38, Apaf1 inhib 56*, Apaf-1 inh conf 8 and Rh110 interf inh 10.
`Nc1ccc(-n2nncc2-c2ccc(Cl)cc2)cc1` gave MEKK2 WT-MEK5 97, MEKK2 mut-MEK5 3, UBC13 polyUb -1, UCH37 inh 3, MEKK3 PB1 HTS 104 and Apaf1 inhib -5.
`O=C1C(C2=NC(C(=O)O)C3C(=O)N(c4ccccc4)C(=O)C23)=C(O)c2ccccc21` (stereo not given) gave MEKK2 WT-MEK5 95, MEKK2 mut-MEK5 -5, UBC13 polyUb -31, UCH37 inh 8, MEKK3 PB1 HTS 96 and Apaf1 inhib 1.
Screening CCCCC1=CC2=C(c3ccco3)C(=O)C(C)(OC(=O)c3ccc(OC)cc3)C(=O)C2=CN1C1CC1 (stereo not given) returned MEKK2 WT-MEK5 121, MEKK2 mut-MEK5 1, UBC13 polyUb 15, UCH37 inh 0, MEKK3 PB1 HTS 113, Apaf1 inhib 40*, Apaf-1 inh conf 14 and Rh110 interf inh 2.
For Cc1c(/C=N/Nc2nc3ccccc3[nH]2)c2ccccc2n1C the results were MEKK2 WT-MEK5 168*, MEKK2 mut-MEK5 30, UBC13 polyUb -9, MEKK3 PB1 HTS 98, Apaf1 inhib 43*, Apaf-1 inh conf 8 and Rh110 interf inh 18.
Screening CCOc1cc(C2C(C(C)=O)=C(O)C(=O)N2CCc2c[nH]c3ccccc23)ccc1O (stereo not given) returned MEKK2 WT-MEK5 108, MEKK2 mut-MEK5 0, UBC13 polyUb 16, UCH37 inh 6, MEKK3 PB1 HTS 126, Apaf1 inhib 49*, Apaf-1 inh conf 12 and Rh110 interf inh 9.
